From ChEMBL document CHEMBL1136172, “Pyrrolo[2,3-h]quinolinones: synthesis and photochemotherapic activity” (Bioorg Med Chem Lett, 2003)

Legend:
Format in all cases: functional, cell-based
Conditions in all cases: HT-1080, light or radiation study
HT-1080 [1] = test: Inhibition of cell growth after irradiation at UVA dose of 6.5 J/cmE-2 in HT1080 human fibrosarcoma cell line
In short: (§1)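 HT-1080 cells from exponential culture seeded at 5×10⁴ cells/mL in DMEM with 10% FBS and penicillin/streptomycin, and allowed to adhere 18 h. Drug was dissolved in DMSO, diluted in HBSS pH 7.2 and incubated 30 min at 37 °C, 5% CO2. Cells were irradiated with lamps emitting mainly at 365 nm, then given medium for 72 h. Read-out was MTT versus untreated controls, with IC50 by linear regression from three experiments.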

HT-1080 [2] = test: Inhibition of cell growth after irradiation at UVA dose of 3.2 J/cmE-2 in HT1080 human fibrosarcoma cell line; in short: as §1
HT-1080 [3] = test: Inhibition of cell growth after irradiation at UVA dose of 2.6 J/cmE-2 in HT1080 human fibrosarcoma cell line; in short: as §1

SMILES | IC50 (HT-1080 [1]) | IC50 (HT-1080 [2]) | IC50 (HT-1080 [3])
Cc1cc2c(n1C)CCc1cc(S(=O)(=O)c3ccccc3)c(O)nc1-2 | 16.4 µM | > 20 µM | > 20 µM
Cc1cc2c(n1C)CCc1cc(C(=O)c3ccccc3)c(O)nc1-2 | > 20 µM | > 20 µM | > 20 µM
O=c1ccc2ccc3occc3c2o1 [ANGELICIN] | 2.5 µM | 2.6 µM | 15.7 µM
COc1c2ccoc2cc2oc(=O)ccc12 [BERGAPTEN] | 0.9 µM | 1.8 µM | 8.5 µM

Further compounds by falling IC50 (HT-1080 [1]), results first:

IC50 (HT-1080 [1]) | IC50 (HT-1080 [2]) | IC50 (HT-1080 [3]) | SMILES
11.1 µM | 13.1 µM | > 20 µM | Cc1cc2c(n1-c1ccccc1)CCc1cc(C#N)c(O)nc1-2
1.9 µM | 9 µM | 14.7 µM | Cc1cc2c(n1Cc1ccccc1)CCc1cc(C(=O)c3ccccc3)c(O)nc1-2
1.8 µM | 15.1 µM | > 20 µM | Cc1cc2c(n1Cc1ccccc1)CCc1cc(S(=O)(=O)c3ccccc3)c(O)nc1-2
1.7 µM | 4.6 µM | 6.6 µM | Cc1cc2c(n1-c1ccccc1)CCc1cc(C(=O)c3ccccc3)c(O)nc1-2
1.5 µM | 2.1 µM | 7.8 µM | COc1c2occc2cc2ccc(=O)oc12 [METHOXSALEN]
0.4 µM | 2.3 µM | 3.6 µM | Cc1cc2c(n1-c1ccccc1)CCc1cc(S(=O)(=O)c3ccccc3)c(O)nc1-2
